This note sets out measurements from ChEMBL document CHEMBL1255223, “Structure-activity relationship study of first selective inhibitor of excitatory amino acid transporter subtype 1: 2-Amino-4-(4-methoxyphenyl)-7-(naphthalen-1-yl)-5-oxo-5,6,7,8-tetrahydro-4H-chromene-3-carbonitrile (UCPH-101)” (J Med Chem, 2010).

Each structure is given as a SMILES string. Active and inactive are the calls of the source. The rule behind the calls is not given here.

In data set [1] the target is Excitatory amino acid transporter 1 (Homo sapiens, UniProt P43003). In words: Inhibition of human EAAT1 expressed in HEK293 cells by [3H]D-Asp uptake assay. In kind it is cell-based. As to conditions: for pIC50: hek293.
Excitatory amino acid transporter 1, sequence (P43003 whole entry): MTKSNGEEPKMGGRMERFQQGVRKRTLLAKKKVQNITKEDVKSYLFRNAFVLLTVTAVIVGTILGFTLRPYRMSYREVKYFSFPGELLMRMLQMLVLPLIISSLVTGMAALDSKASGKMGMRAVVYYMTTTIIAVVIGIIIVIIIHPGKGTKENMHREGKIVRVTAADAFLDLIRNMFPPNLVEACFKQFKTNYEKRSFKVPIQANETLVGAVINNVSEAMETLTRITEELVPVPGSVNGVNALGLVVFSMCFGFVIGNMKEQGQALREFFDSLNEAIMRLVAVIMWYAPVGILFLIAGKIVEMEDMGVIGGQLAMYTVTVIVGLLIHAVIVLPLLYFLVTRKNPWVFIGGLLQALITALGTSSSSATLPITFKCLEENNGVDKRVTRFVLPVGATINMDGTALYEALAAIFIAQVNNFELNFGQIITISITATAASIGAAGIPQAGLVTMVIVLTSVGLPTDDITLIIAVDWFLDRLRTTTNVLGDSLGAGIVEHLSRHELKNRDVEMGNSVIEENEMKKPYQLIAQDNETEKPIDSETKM
The target in data set [2] is Excitatory amino acid transporter 2 (Homo sapiens) (UniProt P43004). Kind of data set: Inhibition of human EAAT2 expressed in HEK293 cells at 300 uM by [3H]D-Asp uptake assay. The format is cell-based. Summed up: (§1)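 [3H]-D-Asp uptake was measured in HEK293 cell lines expressing EAAT2 or EAAT3. Each analogue was tested at the highest concentration possible for it (75, 100, 300 or 1000 μM) to assess inhibitory activity.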
Excitatory amino acid transporter 2 (Homo sapiens), sequence (P43004 whole entry): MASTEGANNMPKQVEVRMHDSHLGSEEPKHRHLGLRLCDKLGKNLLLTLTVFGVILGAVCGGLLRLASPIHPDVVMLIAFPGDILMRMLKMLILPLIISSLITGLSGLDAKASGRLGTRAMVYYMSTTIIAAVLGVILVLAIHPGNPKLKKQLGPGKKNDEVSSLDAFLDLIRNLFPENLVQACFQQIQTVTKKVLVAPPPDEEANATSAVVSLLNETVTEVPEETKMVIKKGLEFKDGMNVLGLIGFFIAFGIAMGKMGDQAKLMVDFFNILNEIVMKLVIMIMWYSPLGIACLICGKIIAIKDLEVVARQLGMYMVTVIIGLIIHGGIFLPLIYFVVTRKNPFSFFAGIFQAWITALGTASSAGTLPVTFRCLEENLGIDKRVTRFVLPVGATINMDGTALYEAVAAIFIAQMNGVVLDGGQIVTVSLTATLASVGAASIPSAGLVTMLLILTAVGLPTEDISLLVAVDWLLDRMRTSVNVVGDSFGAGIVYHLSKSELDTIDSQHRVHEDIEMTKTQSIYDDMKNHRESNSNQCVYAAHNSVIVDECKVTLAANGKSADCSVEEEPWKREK

The target of data set [3] is T1, Excitatory amino acid transporter 3 (Homo sapiens) (UniProt P43005).
T1 sequence (whole entry): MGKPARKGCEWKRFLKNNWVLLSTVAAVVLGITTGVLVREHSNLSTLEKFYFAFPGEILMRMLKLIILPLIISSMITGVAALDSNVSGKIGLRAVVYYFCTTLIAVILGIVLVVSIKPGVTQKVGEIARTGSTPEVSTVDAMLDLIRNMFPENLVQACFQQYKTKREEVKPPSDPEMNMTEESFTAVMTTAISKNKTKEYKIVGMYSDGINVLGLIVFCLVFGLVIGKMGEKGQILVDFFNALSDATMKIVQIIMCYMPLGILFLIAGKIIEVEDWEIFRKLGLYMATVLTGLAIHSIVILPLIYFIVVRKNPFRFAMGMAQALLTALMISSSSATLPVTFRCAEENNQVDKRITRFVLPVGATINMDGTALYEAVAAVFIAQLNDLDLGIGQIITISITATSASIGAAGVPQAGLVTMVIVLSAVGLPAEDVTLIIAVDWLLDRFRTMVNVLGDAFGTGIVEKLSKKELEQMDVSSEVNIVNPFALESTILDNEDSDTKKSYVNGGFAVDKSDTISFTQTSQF
Kind of data set: Inhibition of human EAAT3 expressed in HEK293 cells at 300 uM by [3H]D-Asp uptake assay. In kind it is cell-based. Summed up: as §1

In data set [4] the target is T1, Excitatory amino acid transporter 3 (Homo sapiens). Kind of data set: Inhibition of human EAAT3 expressed in HEK293 cells at 100 uM by [3H]D-Asp uptake assay. The format is cell-based. The method, boiled down:
as §1

The target in data set [5] is Excitatory amino acid transporter 2 (Homo sapiens) (UniProt P43004). In words: Inhibition of human EAAT2 expressed in HEK293 cells at 100 uM by [3H]D-Asp uptake assay. In kind it is cell-based. Summed up: as §1
A short description of data set [6]: Terminal half life in Sprague-Dawley rat at 10 mg/kg. In kind it is ADME, organism-based. The arrangement: dose 10 mg/kg. As to conditions: in vivo, read-out: beta t1/2. The method, boiled down:
(§2)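 Male Sprague-Dawley rats (225 g at arrival) received an oral dose of 10 mg/kg, formulated in 100% PEG400 (5 mL/kg). Three groups (n = 3/group) were sampled at 0.5, 1 and 2 h for cardiac EDTA plasma (under isoflurane) and whole brain homogenized in 70% acetonitrile. UPLC-MS/MS quantitation used an internal standard, with a brain limit of quantification of 10 ng/g.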

The test system of data set [7] is Brain. In words: Drug level in Sprague-Dawley rat brain at 10 mg/kg. In kind it is ADME, organism-based. The arrangement: dose 10 mg/kg. To be noted: in vivo. Summed up:
as §2

For data set [8], the target named is T1, Excitatory amino acid transporter 3 (Homo sapiens). Kind of data set: Inhibition of human EAAT3 expressed in HEK293 cells at 75 uM by [3H]D-Asp uptake assay. The format is cell-based. The method, boiled down: as §1
For data set [9], the target named is Excitatory amino acid transporter 2 (Homo sapiens) (UniProt P43004). In words: Inhibition of human EAAT2 expressed in HEK293 cells at 75 uM by [3H]D-Asp uptake assay. The format is cell-based. Summed up:
as §1

For data set [10] the target is unchanged. In words: Inhibition of human EAAT2 expressed in HEK293 cells at 1000 uM by [3H]D-Asp uptake assay. The format is cell-based. The method, boiled down: as §1
In data set [11] the target is T1, Excitatory amino acid transporter 3 (Homo sapiens). Kind of data set: Inhibition of human EAAT3 expressed in HEK293 cells at 1000 uM by [3H]D-Asp uptake assay. In kind it is cell-based. The method, boiled down: as §1

For `N#CC1=C(N)OC2=C(C(=O)O[C@H](c3ccccc3)C2)[C@@H]1c1ccccc1` (relative stereo), the IC50 in data set [1] (read-out: IC50) is > 300 µM; in data set [1] (read-out: pIC50 (converted)), > 316 µM. Besides, the inhibition result in [2] and in data set [3] was “inactive” throughout.

Turning to `CC(=O)NC1=C(C#N)C(c2ccccc2)C2=C(CC(c3ccccc3)CC2=O)O1` (stereo unspecified), the inhibition entry in data set [4] and in data set [5] was “inactive” each time. In addition, in [1], the pIC50 was < 4. In [1] (read-out: IC50), the IC50 is > 100 µM.

As to `N#CC1=C(N)OC2=C(C(=O)N[C@@H](c3ccccc3)C2)[C@@H]1c1ccccc1` (relative stereo), the IC50 was > 300 µM in data set [1] (read-out: IC50) and > 316 µM in data set [1] (read-out: pIC50 (converted)). The inhibition entry in [2] and in data set [3] was “inactive” each time.

For `COc1ccc(C2C(C#N)=C(N)OC3=C2C(=O)CC(c2cccc4ccccc24)C3)cc1` (stereo unspecified), the half-life in data set [6] is 30 min. In [7], the Drug uptake was < 10 ng/g. The inhibition result in [2] and in data set [3] was “inactive” throughout.

Turning to `COC(=O)C1=C(N)OC2=C(C(=O)CC(c3ccccc3)C2)C1c1ccccc1` (stereo unspecified), the results for the IC50 in data set [1] (read-out: IC50) and in [1] (read-out: pIC50 (converted)) were > 300 µM and > 316 µM, respectively. Besides, the inhibition result in [2] and in data set [3] was “inactive” throughout.

On to `COc1ccc(C2C(C#N)=C(N)OC3=C2C(=O)CC(Cc2ccccc2)C3)cc1` (stereo unspecified), for which the inhibition entry in data set [4] and in data set [5] was “inactive” in each case. The IC50 is 5.1 µM in data set [1] (read-out: IC50) and 4.79 µM in data set [1] (read-out: pIC50 (converted)).

As to `NC(=O)C1=C(N)OC2=C(C(=O)CC(c3ccccc3)C2)C1c1ccccc1` (stereo unspecified), the inhibition entry in data set [4] and in [5] was “inactive” each time. The pIC50 in data set [1] is on record as < 4. Besides, in data set [1] (read-out: IC50), the IC50 is > 100 µM.

For the compound `CC(C)(C)OC(=O)C1=C(N)OC2=C(C(=O)CC(c3ccccc3)C2)C1c1ccccc1` (stereo unspecified), the inhibition entry in data set [8] and in [9] was “inactive” each time. Moreover, the IC50 was > 75 µM in data set [1] (read-out: IC50) and > 158 µM in data set [1] (read-out: pIC50 (converted)).

Take `CC1CC(=O)C2=C(C1)OC(N)=C(C#N)C2c1ccc2c(c1)OCO2` (stereo unspecified): in data set [1] (read-out: pIC50 (converted)), the IC50 is > 316 µM. Besides, the inhibition entry in [2] and in data set [3] was “inactive” each time.

On to `CC1C(C#N)=C(N)OC2=C1C(=O)CC(c1cccc3ccccc13)C2` (stereo unspecified), for which the inhibition entry in data set [4] and in data set [5] was “inactive” in each case. For the same compound, the IC50 in data set [1] (read-out: IC50) was 0.43 µM; in data set [1] (read-out: pIC50 (converted)), 0.339 µM.

Regarding `N#CC1=C(N)OC2=C(C(=O)CC(c3ccccc3)C2)C1c1ccccc1` (stereo unspecified), the inhibition entry in data set [10] and in data set [11] was “inactive” each time. In addition, the IC50 was 3.8 µM in data set [1] (read-out: IC50) and 6.31 µM in data set [1] (read-out: pIC50 (converted)).

As for `COc1ccc(C2C(C#N)=C(N)OC3=C2C(=O)CC(c2ccc4ccccc4c2)C3)cc1` (stereo unspecified), the IC50 in [1] (read-out: IC50) amounted to 3.2 µM. In addition, the inhibition entry in [2] and in data set [3] was “inactive” in each case.

Turning to `NC1=CC(c2ccccc2)C2=C(CC(c3ccccc3)CC2=O)O1` (stereo unspecified), the inhibition entry in data set [4] and in [5] was “inactive” each time. The pIC50 in [1] is < 4. In addition, the IC50 in data set [1] (read-out: IC50) was > 100 µM.

In the case of `N#CC1=C(N)OC2=C(C(=O)CC(c3ccccc3)C2)C1c1ccccc1F` (stereo unspecified), the inhibition result in [4] and in [5] was “inactive” in each case.

In the case of `N#CC1=C(N)OC2=C(C(=O)CCC2)C1c1ccccc1F` (stereo unspecified), in [1] (read-out: pIC50 (converted)), the IC50 was > 316 µM. The inhibition result in [2] and in data set [3] was “inactive” in each case.

With `CCO/C=N/C1=C(C#N)C(c2ccccc2)C2=C(CC(c3ccccc3)CC2=O)O1` (stereo unspecified), the inhibition entry in data set [10] and in [11] was “inactive” each time. The pIC50 in data set [1] is reported as < 3. Further, the IC50 in data set [1] (read-out: IC50) is > 1000 µM.

`N#CC1=C(N)OC2=C(C(=O)N[C@H](c3ccccc3)C2)[C@@H]1c1ccccc1` (relative stereo): the IC50 is > 300 µM in data set [1] (read-out: IC50) and > 316 µM in data set [1] (read-out: pIC50 (converted)). The inhibition result in data set [2] and in data set [3] was “inactive” each time.

For the compound `N#CC1=C(N)OC2=C(C1)C(=O)CC(c1ccccc1)C2` (stereo unspecified), the IC50 in data set [1] (read-out: pIC50 (converted)) is > 316 µM. Also, the inhibition entry in [2] and in data set [3] was “inactive” each time.

With `N#CC1=COC2=C(C(=O)CC(c3ccccc3)C2)C1c1ccccc1` (stereo unspecified), the inhibition result in [4] and in data set [5] was “inactive” each time. Also, in data set [1], the negative-log IC50 (pIC50) is listed as < 4. Also, the IC50 in data set [1] (read-out: IC50) is > 100 µM.

For `CC1C(C#N)=C(N)OC2=C1C(=O)CC(c1ccccc1)C2` (stereo unspecified), the inhibition result in data set [2] and in data set [3] was “inactive” in each case.

Turning to `N#CC1=C(N)OC2=C(C(=O)O[C@@H](c3ccccc3)C2)[C@@H]1c1ccccc1` (relative stereo), the IC50 in data set [1] (read-out: IC50) was > 300 µM; in [1] (read-out: pIC50 (converted)), > 316 µM. For the same compound, the inhibition entry in [2] and in data set [3] was “inactive” each time.

By pIC50 is commonly meant −log10 of the IC50, conventionally taken in molar units. A low value points to a large IC50.
